The target in assay [1] is T1, Protein deacetylase HDAC6 (Homo sapiens) (UniProt Q9UBN7).
T1 sequence (whole entry): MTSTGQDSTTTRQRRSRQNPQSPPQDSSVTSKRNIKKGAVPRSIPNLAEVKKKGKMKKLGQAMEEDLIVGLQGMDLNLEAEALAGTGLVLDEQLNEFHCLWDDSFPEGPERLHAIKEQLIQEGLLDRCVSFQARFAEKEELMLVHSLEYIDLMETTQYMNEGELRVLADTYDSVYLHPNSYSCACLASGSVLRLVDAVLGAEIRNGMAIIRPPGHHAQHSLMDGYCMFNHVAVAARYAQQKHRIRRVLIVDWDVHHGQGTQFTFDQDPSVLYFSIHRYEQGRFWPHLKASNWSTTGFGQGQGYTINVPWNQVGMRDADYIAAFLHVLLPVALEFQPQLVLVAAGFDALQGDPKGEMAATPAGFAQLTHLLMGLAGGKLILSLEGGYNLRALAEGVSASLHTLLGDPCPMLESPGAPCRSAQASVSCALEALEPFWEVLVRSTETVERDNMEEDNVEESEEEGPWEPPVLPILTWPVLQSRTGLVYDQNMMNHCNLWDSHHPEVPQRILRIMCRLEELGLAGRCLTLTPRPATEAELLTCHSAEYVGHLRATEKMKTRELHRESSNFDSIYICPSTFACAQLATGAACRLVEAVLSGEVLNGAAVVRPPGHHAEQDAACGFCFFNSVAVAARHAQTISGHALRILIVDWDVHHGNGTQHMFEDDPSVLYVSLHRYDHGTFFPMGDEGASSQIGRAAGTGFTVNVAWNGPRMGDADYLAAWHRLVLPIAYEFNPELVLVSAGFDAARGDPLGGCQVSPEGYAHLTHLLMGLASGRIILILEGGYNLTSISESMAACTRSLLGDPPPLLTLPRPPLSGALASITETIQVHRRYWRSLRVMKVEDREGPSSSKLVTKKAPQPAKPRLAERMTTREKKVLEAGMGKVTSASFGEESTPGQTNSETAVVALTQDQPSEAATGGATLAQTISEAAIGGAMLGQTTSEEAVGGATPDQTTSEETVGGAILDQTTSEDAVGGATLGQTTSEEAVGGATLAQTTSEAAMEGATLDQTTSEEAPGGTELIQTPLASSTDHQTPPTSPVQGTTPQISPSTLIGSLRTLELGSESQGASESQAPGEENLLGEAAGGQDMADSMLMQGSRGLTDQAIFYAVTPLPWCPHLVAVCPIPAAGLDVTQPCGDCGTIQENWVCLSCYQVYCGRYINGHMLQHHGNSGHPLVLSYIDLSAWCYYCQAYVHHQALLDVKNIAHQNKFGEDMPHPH
Nature of the assay: Binding affinity to N-terminal GST tagged human recombinant HDAC6 (1 to 1215 residues) expressed in Sf9 insect cells using Z-Lys(Ac)-AMC as fluorogenic substrate assessed as induced-fit mechanism by measuring hyperbolic relationship between Kobs and inhibitor concentration measured every 0.5 mins for 45 mins. The essentials:
(§1)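 Finals were 220 pg/μL enzyme, 93.0 μM ZMAL (5× KM; KM 19.27 μM) and 20 ng/μL trypsin. AMC read continuously (ex 360/em 460) at 37 °C. Curves fitted for kobs, then kobs vs [I] fitted; triplicates.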

In assay [2] the target is T2, Histone deacetylase 6 (Danio rerio) (UniProt F8W4B7).
T2 sequence (whole entry): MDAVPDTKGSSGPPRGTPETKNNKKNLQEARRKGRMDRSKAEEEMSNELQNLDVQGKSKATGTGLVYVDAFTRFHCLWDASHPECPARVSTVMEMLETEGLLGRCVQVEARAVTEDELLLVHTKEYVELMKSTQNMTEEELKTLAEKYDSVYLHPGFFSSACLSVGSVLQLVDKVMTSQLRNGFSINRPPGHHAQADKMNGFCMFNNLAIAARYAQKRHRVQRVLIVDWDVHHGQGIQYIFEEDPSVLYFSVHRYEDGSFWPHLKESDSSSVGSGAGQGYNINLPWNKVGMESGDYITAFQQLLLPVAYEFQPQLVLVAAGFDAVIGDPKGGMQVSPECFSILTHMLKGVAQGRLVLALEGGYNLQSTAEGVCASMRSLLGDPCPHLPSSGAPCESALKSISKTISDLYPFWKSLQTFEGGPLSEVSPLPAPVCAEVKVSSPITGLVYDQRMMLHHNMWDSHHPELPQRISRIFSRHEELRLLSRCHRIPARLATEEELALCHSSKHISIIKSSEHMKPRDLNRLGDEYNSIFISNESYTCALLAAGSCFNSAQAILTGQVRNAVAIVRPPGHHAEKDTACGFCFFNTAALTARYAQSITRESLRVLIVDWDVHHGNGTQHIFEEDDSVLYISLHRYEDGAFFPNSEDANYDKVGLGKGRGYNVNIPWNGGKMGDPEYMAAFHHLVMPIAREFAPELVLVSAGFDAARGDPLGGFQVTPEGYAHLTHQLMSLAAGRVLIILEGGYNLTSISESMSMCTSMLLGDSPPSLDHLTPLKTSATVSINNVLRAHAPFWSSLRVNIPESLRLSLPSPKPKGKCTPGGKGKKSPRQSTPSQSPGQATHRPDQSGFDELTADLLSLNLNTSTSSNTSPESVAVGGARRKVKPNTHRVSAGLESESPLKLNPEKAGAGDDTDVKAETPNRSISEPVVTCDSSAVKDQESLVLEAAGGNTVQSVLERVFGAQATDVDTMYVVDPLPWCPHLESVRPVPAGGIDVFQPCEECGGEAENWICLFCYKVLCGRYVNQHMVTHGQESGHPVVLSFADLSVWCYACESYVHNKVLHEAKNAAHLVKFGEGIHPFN
The experiment in a line: Irreversible inhibition of Danio rerio HDAC6 using RHKK(Ac)-AMC as fluorogenic substrate at 100 uM preincubated for 1 hr followed by dialysis for 21 hrs and substrate addition for 30 mins by microplate reader analysis. The note with it: Sf9. The essentials:
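zCD2 at 1 μM was incubated with 100 μM inhibitor for 1 h, then dialysed at 4 °C against HEPES pH 7.5 buffer with 0.25% DMSO, overnight, sampled at 6 and 21 h. Each sample was mixed with 250 μM RHKK(Ac)-AMC (pre-mix level) for 30 min. Trypsin/TSA developer was then added and fluorescence read at ex 360/em 460. Triplicates.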

Assay [3] deals with T1, Protein deacetylase HDAC6 (Homo sapiens). The experiment in a line: Irreversible inhibition of N-terminal GST tagged human recombinant HDAC6 (1 to 1215 residues) expressed in Sf9 insect cells using Z-Lys(Ac)-AMC as fluorogenic substrate at 6.5 uM preincubated for 1 hr followed by 100-fold dilution and substrate addition measured every 0.5 mins for 60 mins by microplate reader analysis. The essentials: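 It was then diluted 100-fold in buffer or in inhibitor at the original concentration. Finals were 220 pg/μL enzyme, 93 μM ZMAL and 20 ng/μL trypsin. AMC release was read every 0.5 min for 60 min at 37 °C; triplicates.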

Assay [4] shares this target. Nature of the assay: Binding affinity to N-terminal GST tagged human recombinant HDAC6 (1 to 1215 residues) expressed in Sf9 insect cells using Z-Lys(Ac)-AMC as fluorogenic substrate assessed as single step slow binding mechanism by measuring linear relationship between Kobs and inhibitor concentration measured every 0.5 mins for 45 mins. The method, boiled down: as §1

Active and inactive are the calls of the source. The rule behind the calls is not given here.

For the compound `FC(F)c1nnc(-c2cnc(NCc3ccccc3)nc2)o1`, the result in assay [1] was Active. Besides, in assay [2], the inhibition result was “Active”.

Turning to `FC(F)(F)c1nnc(-c2cnc(NCc3ccccc3)nc2)o1`, the inhibition result in assay [3] was “inactive”. Also, in assay [4], the result was Active.

(Values after ChEMBL document CHEMBL5365542, “Difluoromethyl-1,3,4-oxadiazoles Are Selective, Mechanism-Based, and Essentially Irreversible Inhibitors of Histone Deacetylase 6” (J Med Chem, 2023).)
